# Reference: the EternaBench riboswitch data
# Test system: MS2 coat protein
# Assay: apparent Kd, MS2 coat protein; higher = weaker binding; RNA-MaP array; FMN 200 µM where present
# How it was run: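 The apparent Kd is the median of filtered binding-curve fits, one per cluster, to green signal normalised to red-channel RNA signal and control-cluster median Fmax. The clusters were on Illumina sequencing chips, and stalled E. coli RNA polymerase had transcribed the designs on them. Titration used SNAP-549-labelled MS2 coat protein from 0.7 or 1.5 nM, doubling to 3 µM, without and then with constant ligand, in 100 mM Tris-HCl pH 7.5, 80 mM KCl, 4 mM MgCl2, BSA, DTT, yeast tRNA and Tween-20.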
# [1] = designed as: ON switch for flavin mononucleotide, no ligand
# [2] = ligand present: flavin mononucleotide, designed as: ON switch for flavin mononucleotide
# [3] = designed as: OFF switch for flavin mononucleotide, no ligand
# [4] = ligand present: flavin mononucleotide, designed as: OFF switch for flavin mononucleotide
Sequence,apparent Kd [1] [nM],apparent Kd [2] [nM],apparent Kd [3] [nM],apparent Kd [4] [nM]
UUUAUGGGACAGAAGGGCAAUUUCUUUAAUUAUUAUUUAAAACAUCAUUGCAGGAUAUGUAUAACAUGAGGAUCACCCAUGUAC,36.2,12.2,,
CAGUACUGAGGAUAUACAUGAGGAUCACCCAUGUGUUCCAGCUAGGAUACUAGCAAAAGUAGAAGGCAGUACUG,,,24.6,443
AUAGCUCCCUAGAAGGGCCAACGACAAUUGCAUCACGUAGUUGGCGUAGGUAGGAUAUGGGACAUGAGGAUCACCCAUGUGUAG,27,16.1,,
UAUUUAAGAGGAUAUACAUGAGGAUCACCCAUGUGUGUCAAUACGCGUGAUUUUUCAUGUAGAAGGCUUGGGUA,,,233,129
UAAACAUGAGGAUCACCCAUGUUAUGAUCGGUUGAUGAAAGUGAGGAUAUACAAAAUUUUAUGGAGUAGAAGGCACUGGGUUCU,31.1,29.9,,
AGUGUCAUUUAGAAGGCCUCAUGACAUGAGGAUCACCCAUGUUAUCAUGGGAGGAUAUGGAUGAUAUAGUUAUGUUUCGUAGUA,307,112,,
AGAAACUACGAGAAGGACAUGUGGAAAACCGCAAACAUGAGGAUCACCCAUGUAGGAUAUCGUAGUUUCAGGAUCGUGAGAUCA,,,772,148
CCACGUCACAUCUACAUGAGGAUCACCCAUGUCGAAAGACAUGAGGAUAUGCAUCCUAAUUGGAUGCAGAAGGCAUGGACGUGG,1080,71.2,,
UGUUGUAUUACAGGAUAUCUAGUAUUUUUGUUUAGAGAAGGGUAUUCACAUGAGGAUCACCCAUGUAUAUACGAGGAAGUUGUG,57.2,63.7,,
CGCUAAGAUGGGUCUAAUGGACCAUAGGAUAUGCUUGUACAUGAGGAUCACCCAUGUAAUAUUGUGCAGAAGGGUGGAUUUGCG,26.4,19.6,,
UGUAUGGACAGAGGAUAUGCCGAUAGGAUUUACUAUCGAAGAAUCCUCACAUGAGGAUCACCCAUGUAGAAGGCUGUCCAUACU,,,8.14,38.4
CCCGUCAUCGAGAAGGCCUCAACAUGAGGAUCACCCAUGUUGUAAUAUGGGAGGAUAUCGAUGAUACAGCUACGUUUCGUAGGG,17.3,6.33,,
AGCUGGUGACAGCAUCGAGCUUAACAUGAGGAUCACCCAUGUAGAAGGCUGUACGGUUACCGUACAGAGGAUAUACAUAGCUCG,,,6.79,7.04
GUGUGCUGAGGAUAUACAGAGGAAGAUAAGAUAAGAUAAUGACAUGAGGAUCACCCAUGUAGAAGGCAGAGUGU,,,29.7,42.4
AGAUGACAAAGUCAUCUUCAACGGACAUGAGGAUCACCCAUGUAGGAUAUGCUACUCAAAGAGUAGCAGAAGGACAUGUGUCUU,,,35,193
UUAUACAUUCGAGGAUAUCGGAGAGAAAUCUUUCGAGAAGGCGAUUCAUGAUGUAUUAUCCUGGACAUGAGGAUCACCCAUGUA,96.8,76.9,,
UUGGACGUCGUAGGAUAUUUAGGAUAUUCCUACAUGAGGAUCACCCAUGUUGACAUGGAAGAAGGACAGAAGGACGAUGUCCAU,24.1,8.23,,
UGAGCAAGAGGAUAUACAAGGCGACCGUGAGGUCGAGGGUUACAUGAGGAUCACCCAUGUAGAAGGCUUGUUCU,,,37.1,323
UGGUACAUCGGAGGAUAUCAUGUGAUAACAUGAGGAUCACCCAUGUCGAUGGAGACAUCGGAGAUUGAGAAGGCCGAUGUACCU,801,84.2,,
GCUCUAUGCUAGAAGGCGUGAAACAUGAGGAUCACCCAUGUCAGAGAUAUGAGGAUAUAGCAUAGAGCAAAAGACGGAAACGUC,13.4,5.41,,
UCCUUACUGGUCAGGAUAUACAUUCGCUACUCCUUGUAGAAGGGACAUGAGGAUCACCCAUGUACUUUACAUUC,,,17.4,18.9
CAUAUACAGGGAGGAUAUAACAUGAGGAUCACCCAUGUGCAAUGCUCAAUGUUAGAAGGCCCAAUAGAAUCGCAAAAGGCAUCC,,,89.8,272
UCAUUAUAAAUCCAUCAUAACUACAUGAGGAUCACCCAUGUGCAGGAUAUCGAUUAUUUAACUAACGAGAAGGGCAUUUACAGA,,,50.1,169
UGAUAGGACAGAGGAUAUACCGAUAGGAUCUACUAUCGAACAAUUCUCACAUGAGGAUCACCCAUGUAGAAGGCUGUCCUAUCU,,,15.8,30.2
UUAAUUCAUGUAGGAUAUCCGAUGCGAAGCGUUGGAGAAGGACAUGAGGAUCACCCAUGUUCUAGCGUCUGAGUACAGAUGCAA,,,26.9,88.5
AAAAAACAUGAGGAUCACCCAUGUAAGGAUAUGCUGAAAAACACGGAAAAAACGUGCAGCAGAAGGUACAAAAG,,,59.5,85.9
CAGCGCUGUCGAGAGGAUAUGCGGUGAUGGACAUGAGGAUCACCCAUGUUAGCGACAGCAUCACGGCAGAAGGCUCUACCGCUGC,31.5,21.7,,
AGAUAACAUGAGGAUCACCCAUGUGAGGAUAUUUACCCAAGAGCUUCGGCUCUCAGGUGGAGAAGGCACGUUGA,,,51.3,76.8

Sequence,apparent Kd [1] [nM],apparent Kd [2] [nM],apparent Kd [3] [nM],apparent Kd [4] [nM]
UGACUAGUAAUGUAUCGAAAGAUCACAUGAGGAUCACCCAUGUAGGAUAUGAGCAGAAAAUCUGCUCAGAAGGACAUGCUAGUC,,,5.9,7.36
GACAGUGCUAAUAAAUAAGAUCUACAUGAGGAUCACCCAUGUAAGGAUAUCGUCAGGAAUACUGACGAGAAGGUACAUGCACUG,,,15.4,26.2
CACCGACCCUAUGUGUUCUAAACAUGAGGAUCACCCAUGUAUAGAAGGGUCUUCGCGAAACGCAGACAGGAUAUGUACAGGAGU,,,7.23,13.6
UUAUUCUAUAUAGGAUAUUGAUGCAAUUUACCUCAAGAAGGAUAUACAUGAGGAUCACCCAUGUUGGAUAGGGUUAGUUUGUUU,79.4,76.5,,
AAAAAAAAAAGUCAGGAUAUACAAAUUUUUACAUGAGGAUCACCCAUGUUAAAAAAAAAAAAAAAGUAGAAGGGACAAAAAAAAAA,20.9,16.9,,
AAUUUAAAGGGAGGAUAUACAUGAGGAUCACCCAUGUAAUAAUAUGAUAUUUUUUUUGUAUGAGUGUAGAAGGCCCAAAUAAAA,,,51.6,61
CCGGCAUAGGAGGAUAUAGGAGUCGAUAGACACCUAGAAGGCCUGACAUGAGGAUCACCCAUGUGUCCUACCGG,,,14.1,23.2
GCAUCACAUGAGGAUCACCCAUGUCUUCGGAGUCGAGGAUAUGGUCACUGUAAACAGUGGCCAGAAGGCGAGGUGC,67.6,38.3,,
CAGCAAAGGUAGAAGGCAGUACUGAUACAGUACUGAGGAUAUACAUGAGGAUCACCCAUGUUCUUCAGCUGGAAAUAAAUAAAA,,,8.98,134
UGUUGUAAUACAGGAUAUCUAUUAUUUUUAUUUAGAGAAGGGUAAUCACAUGAGGAUCACCCAUGUAUAUACGAGGAAGAAGAG,186,182,,
AACGAAAGCCAAGGAUAUGCAGGUGACAUGAGGAUCACCCAUGUGGAUUGUGAUCCUUAACUGAUGCAGAAGGUGGAUCUGUUG,,,513,322
UGAUGUCGCGAGGAUAUCCAAGAGGACUUUCUGGGAGAAGGUGCGACAUGAGGAUCACCCAUGUCAUAAGGAGU,,,109,287
UAUAUGUGAGGAUAUCAGGUGUGCUAGCGUACUGGUACAUCUGAGAAGGCACAUGAGGAUCACCCAUGUAUCUU,,,29.7,110
UGAUAGGACAGAGGAUAUACGUAUAAUUCCUUCAACAUGAGGAUCACCCAUGUAGAAGGCUGUCCUAUCUAAGUCGGAAACGAC,,,4.81,5.33
GGAGAGUUCACAGGAUAUCAUGGGUAGUUAUUUUGAGAAGGGUGAACAAGGAACAUGAGGAUCACCCAUGUAUCCUGGGAGGGC,24.4,36.8,,
UGUGGUGGUCAGGAUAUAAAUUGCGCCUGACGCUUAGAAGGGACUACAUGAGGAUCACCCAUGUGAGAGCUUCA,,,16.4,15.9
AAGGAUCGAGGAUAUACAUAGAUACAGAUACAUGUAGACGUACAUGAGGAUCACCCAUGUAGAAGGCGAUUAUA,,,72.6,220
GACUUGGCUACAUGAGGAUCACCCAUGUUUGACUGGAUCAAUUAGGAUAUAGUGAUAUGCAACAAUUAGAAGGGAUGUUUACGG,56.6,45.2,,
AAUUAGUAAGAAUCACAUGAGGAUCACCCAUGUUUACGGAUGCAGGAUAUGUGGGAUAUUACUUAACAGAAGGGCAAUAACUUU,104,44.2,,
AAGCUAACCACAGGAUAUCCACAUGAGGAUCACCCAUGUUGCUGAAGAGCAGGAGAAGGGUGGUGGGCAGAGUGCGCUGUCGUG,53.5,8.75,,
ACUCUACAUGAGGAUCACCCAUGUUGAGCCCAUCAAGGAUAUGGGUCUUAAUCGCGGGUGCCAGAAGGUGAUGGUU,91,109,,
AGAUGACAAAGUCAUCUCGCUUUGACAUGAGGAUCACCCAUGUAGGAUAUAUUACUCAAAGAGUAAUAGAAGGACAUGUGUCUG,,,49,155
GAGGAUUUUUAGCUGACAUGAGGAUCACCCAUGUCUUGACCCAGAAGGGCGUGGGAUUCCCAACCGCAGGAUAUGGAUAGUCGG,64.8,35.7,,
GCCAUCACAUGAGGAUAUGCUCCCGUUUCGGGAGCAGAAGGCAUGUCAUAAGACAUGAGGAUCACCCAUGUAUUUAAGAUGGCA,227,9.52,,
GUAGUGUAGUGAGGAUAUACGAGAUCGAUAGAUCGGCGAUCCAUUUAUACAUGAGGAUCACCCAUGUAGAAGGCACUUCACUAC,,,6.17,51
GCGUCAGAAUUAAUUGUGUCAUACAGAAGGCAAUAUUAAGGUUAAGACAUGAGGAUCACCCAUGUUGAGGAUAUGUAGUGACGC,,,10.5,18.6
UAUAUAUAGUAAGGAUAUGUAAUUAAUUUAUAAACAGAAGGUACUGACAUGAGGAUCACCCAUGUUUUAGUGUGGGCAUGUAGA,,,95.3,155
